Broadly, the IC50 is the concentration needed to halve the response being measured. Low readings indicate inhibition by little substance, high ones a need for much substance.

The subject of series [1] is Lewis lung carcinoma cell line. Nature of the series: (§1) Average increase in life span of treated animals over control groups of tumor-bearing untreated animals when given at optimal dose; NA means no significant activity (in vivo). It counts as functional, organism-based. Particulars: Mus musculus. The procedure, abridged: (§2)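 Mice received drug ip as a solution in 0.1 mL 30% v/v EtOH/water at the optimal dose. For P388, 10^6 cells were inoculated ip and drug given on days 1, 5 and 9. For LL, 10^6 cells were inoculated iv and drug given on days 5, 9 and 13. ILS is the mean life-span increase over untreated tumor-bearing controls, significant above 20% (P388) or 40% (LL). Groups were of six. NA means no significant activity up to acutely toxic doses.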

The test system of series [2] is P388. The series is described as §1. Particulars: Mus musculus. It counts as functional, organism-based. The gist of the method: as §2
The subject of series [3] is P388. Nature of the series: Optimal dose in mg/kg administered intraperitoneally on days 1,5 and 9 required to inhibit the growth of P388 leukemia cells was determined (in vivo). It counts as functional, Mus musculus. The procedure, abridged: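 Mice were inoculated ip with 10^6 P388 cells. Drug was given ip as a solution in 0.1 mL 30% v/v EtOH/water on days 1, 5 and 9. The optimal dose (mg/kg per day) is the one giving maximal increase in life span; survivors were scored at 50 days, in groups of six.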

Series [4] in a line: Lipophilicity (HPLC). It counts as physicochemical.
The subject of series [5] is L1210. The series is described as follows: Nanomolar concentration required to reduce the growth of L1210 cells in culture to 50% of control values after 70 h (in vitro). It counts as functional, cell-based. Particulars: Mus musculus, L1210, 70 h. The procedure, abridged: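 L1210 cells were grown in culture with drug for 70 h. IC50 is the drug concentration (nM) reducing growth to 50% of control values.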

Series [6] concerns Lewis lung carcinoma cell line. The series is described as follows: (§3) Optimal dose required after intraperitoneal administration on days 5,9 and 13 to inhibit the growth of lewis lung carcinoma (LL) cells was determined (in vivo). It is filed as functional, Mus musculus. The gist of the method: (§4)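 Mice were inoculated iv with 10^6 Lewis lung cells. Drug was given ip in 0.1 mL 30% v/v EtOH/water on days 5, 9 and 13. The optimal dose (mg/kg per day) is the one giving maximal increase in life span; survivors were scored at 60 days, in groups of six.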

Series [7] can be described thus: as §3. It counts as functional, Mus musculus. The procedure, abridged: as §4
Series [8] has as its system P388. Nature of the series: (§5) Average increase in life span of treated animals over control groups of tumor-bearing untreated animals when given at optimal dose (in vivo). It is filed as functional, Mus musculus. The gist of the method:
(§6)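 Mice inoculated ip with 10^6 P388 cells (drug ip on days 1, 5, 9) or iv with 10^6 Lewis lung cells (drug ip on days 5, 9, 13). Drug given as a solution in 0.1 mL 30% v/v EtOH/water, in mg/kg per day. Value is the average life-span increase versus untreated tumor-bearing controls at the optimal dose. Significance thresholds: ILS >20% (P388), >40% (LL). Groups of six.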

The nature of series [9]: as §5. It is filed as functional, Mus musculus. The procedure, abridged:
as §6

In series [10] the test system is Lewis lung carcinoma cell line. Nature of the series: Average increase in life span of treated animals over control groups of tumor-bearing untreated animals when given at optimal dose;NA means no significant activity (in vivo). It is filed as functional, organism-based. As to conditions: Mus musculus. The gist of the method: as §2
The subject of series [11] is Lewis lung carcinoma cell line. Nature of the series: Average increase in life span of treated animals over control groups of tumor-bearing untreated animals when given at optimal dose;NA means no significant effect (in vivo). It counts as functional, organism-based. As to conditions: Mus musculus. The procedure, abridged: as §2
For series [12], the system named is P388. The series is described as follows: Average increase in life span of treated animals over control groups of tumor-bearing untreated animals when given at optimal dose of 150 mg/kg/day;NA means no significant activity (in vivo). It is filed as functional, organism-based. As to conditions: Mus musculus. The gist of the method: as §2
The subject of series [13] is Lewis lung carcinoma cell line. Nature of the series: Average increase in life span of treated animals over control groups of tumor-bearing untreated animals when given at optimal dose of 25 mg/kg/day; NA means no significant activity (in vivo). It counts as functional, organism-based. Particulars: Mus musculus, in the assay text read “225 mg/kg/day” for “25 mg/kg/day”. The gist of the method:
as §2

In the case of `O=C(NCCNCCO)c1cccc2nc3ccccc3nc12`, the ILS max entry in [1] and in [2] was “Not significant” in each case. Also, the OD in series [3] and in series [6] was 65 mg/kg/day in each case. Moreover, in series [4], the Rm was -0.32. The IC50 in series [5] amounted to 2 µM.

For `CN(C)CCNC(=O)c1cccc2c1nc1ccccc1[n+]2[O-]`, the OD in series [3] and in series [7] was 150 mg/kg/day throughout. The same compound displayed a Rm in [4] of -0.58. Moreover, the midpoint of inhibition in [5], the IC50, lay at 3 µM. Further, the ILS max is listed as 81 in series [8] and 51 in [9].

In the case of `CN(C)CCCCNC(=O)c1cccc2nc3ccccc3nc12`, the figures for the OD in series [3] and in [6] were 150 mg/kg/day and 225 mg/kg/day, respectively. In series [4], this compound returned a Rm of -0.11. In series [5], the IC50 was found to be 1.17 µM. For the same compound, the ILS max result in series [10] was “Not significant”; in [8], 49.

Turning to `COc1ccc2nc3c(C(=O)NCCN(C)C)cccc3nc2c1`, the ILSmax entry in series [1] and in series [2] was “Not significant” in each case. In addition, the OD is 100 mg/kg/day in [3] and 150 mg/kg/day in series [6]. In [4], this compound registered a Rm of -0.27. Inhibition in series [5] was half-maximal at 4.1 µM (IC50).

In the case of `O=C(NCCN1CCOCC1)c1cccc2nc3ccccc3nc12`, the ILSmax result in series [1] and in [2] was “Not significant” throughout. Besides, the OD in series [3] and in series [6] was 225 mg/kg/day throughout. The compound further yielded a Rm in series [4] of -0.21. This compound also displayed an IC50 in [5] of 11 µM.

For `CN(C)CCNC(=O)c1c(Cl)ccc2nc3ccccc3nc12`, the ILSmax result in [2] was “Not significant”. For the same compound, in series [3], the OD amounted to 100 mg/kg/day. In series [4], this compound had a Rm of -0.27. Besides, the half-maximal inhibitory concentration (IC50) in [5] came out at 14.9 µM.

As to `COc1ccc(C(=O)NCCN(C)C)c2nc3ccccc3nc12`, the ILSmax result in [2] is “Not significant”. The compound also showed an OD in series [3] of 225 mg/kg/day. For the same compound, the Rm in series [4] is -0.41. The compound further came in with an IC50 in series [5] of 0.55 µM.

For `Cc1ccc(C(=O)NCCN(C)C)c2nc3ccccc3nc12`, the figures for the OD in series [3] and in [6] were 100 mg/kg/day and 150 mg/kg/day, respectively. Besides, the Rm in series [4] was found to be 0.08. The IC50 in series [5] is 0.4 µM. For the same compound, the ILS max in series [8] is 28; in [11], “Not significant”.

Regarding `CN(C)CCCNC(=O)c1cccc2nc3ccccc3nc12`, the OD in [3] came to 150 mg/kg/day; in series [6], 225 mg/kg/day. Besides, the ILSmax entry in series [12] and in [13] was “Not significant” each time. The compound also registered a Rm in series [4] of -0.21. Also, it took 1.5 µM to reach half-maximal inhibition in series [5] (IC50).

For the origin of these results see ChEMBL document CHEMBL1123882, “Potential antitumor agents. 51. Synthesis and antitumor activity of substituted phenazine-1-carboxamides” (J Med Chem, 1987).
